Laboratory results: ChEMBL document CHEMBL3808312, “Bioactive Constituents of Glycyrrhiza uralensis (Licorice): Discovery of the Effective Components of a Traditional Herbal Medicine” (J Nat Prod, 2016)
The source made the active and inactive calls. No cut-off for these calls is given here.

Columns and labels:
[1] = test system: HepG2; experiment: Cytotoxicity against human HepG2 cells assessed as reduction in cell viability at 10 uM after 24 hrs by MTS assay; type: functional
[2] = test system: MCF7; experiment: Cytotoxicity against human MCF7 cells assessed as reduction in cell viability at 10 uM after 24 hrs by MTS assay; type: functional
Procedure, shortened: (§1)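 Cells seeded at 5 × 10^3/well and cultured overnight, then exposed to compounds for 24 h. Viability read by MTS. Media: SW480 in RPMI1640, A549 in DMEM, MCF7 in MEM. Irinotecan positive control.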

[3] = test system: SW480; experiment: Cytotoxicity against human SW480 cells assessed as reduction in cell viability at 10 uM after 24 hrs by MTS assay; type: functional; procedure, shortened: as §1
[4] = test system: MCF7; experiment: Cytotoxicity against human MCF7 cells assessed as reduction in cell viability after 24 hrs by MTS assay; type: functional, cell-based; details: MCF7, 24 h
Procedure, shortened: (§2)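 Cells seeded at 5 × 10^3/well and cultured overnight, then exposed to compounds for 24 h. Viability read by MTS. Media: SW480 in RPMI1640, A549 in DMEM, MCF7 in MEM. […] Irinotecan positive control.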

[5] = test system: SW480; experiment: Cytotoxicity against human SW480 cells assessed as reduction in cell viability after 24 hrs by MTS assay; type: functional, cell-based; details: SW480, 24 h; procedure, shortened: as §2
[6] = molecular target: T1, Tyrosinase (Homo sapiens) (UniProt P14679); experiment: Inhibition of tyrosinase (unknown origin) using L-tyrosine as substrate assessed as oxidation of L-tyrosine at 20 uM after 15 mins
T1 sequence (whole entry): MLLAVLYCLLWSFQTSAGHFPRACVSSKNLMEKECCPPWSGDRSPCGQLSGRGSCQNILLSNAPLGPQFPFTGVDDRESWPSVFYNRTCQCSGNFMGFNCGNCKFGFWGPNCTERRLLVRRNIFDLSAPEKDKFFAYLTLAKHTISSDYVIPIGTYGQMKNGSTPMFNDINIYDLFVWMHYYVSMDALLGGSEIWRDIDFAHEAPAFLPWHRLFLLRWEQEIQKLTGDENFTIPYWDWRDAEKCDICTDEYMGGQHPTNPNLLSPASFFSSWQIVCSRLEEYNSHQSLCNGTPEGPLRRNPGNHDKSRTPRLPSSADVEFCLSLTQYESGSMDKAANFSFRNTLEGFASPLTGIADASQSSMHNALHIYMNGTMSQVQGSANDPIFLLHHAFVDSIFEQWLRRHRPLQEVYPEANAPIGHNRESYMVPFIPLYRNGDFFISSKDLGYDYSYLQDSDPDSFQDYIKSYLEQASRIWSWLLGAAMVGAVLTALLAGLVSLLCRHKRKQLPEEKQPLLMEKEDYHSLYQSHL
Procedure, shortened: (§3)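 Tyrosinase at 333 U/mL (stock) in 45 mM sodium phosphate, pH 6.6, with 2 mM L-tyrosine (stock). Incubated 37 °C for 15 min; oxidation read at 492 nm. Screened at 20 μM; dose-response for IC50. Glyasperin C positive control.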

[7] = test system: HepG2; experiment: Cytotoxicity against human HepG2 cells assessed as reduction in cell viability after 24 hrs by MTS assay; type: functional, cell-based; details: HepG2, 24 h; procedure, shortened: as §2
[8] = test system: A549; experiment: Cytotoxicity against human A549 cells assessed as reduction in cell viability after 24 hrs by MTS assay; type: functional, cell-based; details: A549, 24 h; procedure, shortened: as §2
[9] = molecular target: T2, Tyrosinase (Homo sapiens, UniProt P14679); experiment: Inhibition of tyrosinase (unknown origin) using L-tyrosine as substrate assessed as oxidation of L-tyrosine after 15 mins; procedure, shortened: as §3
T2 sequence (P14679 whole entry): T1 sequence (whole entry)

[10] = test system: A549; experiment: Cytotoxicity against human A549 cells assessed as reduction in cell viability at 10 uM after 24 hrs by MTS assay; type: functional; procedure, shortened: as §1
[11] = test system: Mus musculus; experiment: In vivo NRF2 activation in ip dosed C57BL/6J mouse assessed as increase in liver transcription of HO-1 administered as qd for 3 days measured 3 hrs post last dose by qRT-PCR analysis; type: functional, organism-based
Procedure, shortened: (§4)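 Male C57BL/6J mice given compound in corn oil at 5 or 10 mg/kg ip for three consecutive days; controls received corn oil. Liver harvested 3 h after final dose. HO-1 and NQO-1 mRNA measured by qRT-PCR with mouse primers. Nrf2 and HO-1 protein measured by Western blot (20 μg, 10% SDS-PAGE, ECL).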

[12] = test system: HepG2; experiment: Toxicity in human HepG2 cells at 20 to 40 uM; type: cell-based; details: hepg2, 40 µM
[13] = test system: Mus musculus; experiment: Hepatoprotective activity in C57BL/6J mouse assessed as prevention of CCL4-induced severe hepatic lesions at 5 mg/kg, ip administered qd for 3 days followed by CCL4 addition at 3 hrs post last dose measured after 24 hrs by hematoxylin-eosin staining; type: functional, organism-based
Procedure, shortened: (§5)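 Seven-week-old male C57BL/6J mice, n = 10/group, given compound in corn oil (0.5 or 1 mg/mL) at 5 or 10 mg/kg ip once daily for 3 days. CCl4 at 200 μL/kg ip (2% v/v in corn oil) given 3 h after the last dose. Sacrifice at 24 h. Serum ALT/AST measured; liver GSH by GSH/GSSG kit normalized to BCA protein; left lobe H&E stained and scored blind at 4× and 20×.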

[14] = test system: Mus musculus; experiment: Hepatoprotective activity in ip dosed C57BL/6J mouse assessed as reduction in CCL4-induced serum AST level administered qd for 3 days followed by CCL4 addition at 3 hrs post last dose measured after 24 hrs; type: functional, organism-based; procedure, shortened: as §5
[15] = molecular target: T3, Nuclear factor erythroid 2-related factor 2 (Homo sapiens) (UniProt Q16236); experiment: Activation of NRF2 transcription in human HepG2C8 cells after 6 hrs by luciferase reporter gene assay; type: cell-based
T3 sequence (whole entry): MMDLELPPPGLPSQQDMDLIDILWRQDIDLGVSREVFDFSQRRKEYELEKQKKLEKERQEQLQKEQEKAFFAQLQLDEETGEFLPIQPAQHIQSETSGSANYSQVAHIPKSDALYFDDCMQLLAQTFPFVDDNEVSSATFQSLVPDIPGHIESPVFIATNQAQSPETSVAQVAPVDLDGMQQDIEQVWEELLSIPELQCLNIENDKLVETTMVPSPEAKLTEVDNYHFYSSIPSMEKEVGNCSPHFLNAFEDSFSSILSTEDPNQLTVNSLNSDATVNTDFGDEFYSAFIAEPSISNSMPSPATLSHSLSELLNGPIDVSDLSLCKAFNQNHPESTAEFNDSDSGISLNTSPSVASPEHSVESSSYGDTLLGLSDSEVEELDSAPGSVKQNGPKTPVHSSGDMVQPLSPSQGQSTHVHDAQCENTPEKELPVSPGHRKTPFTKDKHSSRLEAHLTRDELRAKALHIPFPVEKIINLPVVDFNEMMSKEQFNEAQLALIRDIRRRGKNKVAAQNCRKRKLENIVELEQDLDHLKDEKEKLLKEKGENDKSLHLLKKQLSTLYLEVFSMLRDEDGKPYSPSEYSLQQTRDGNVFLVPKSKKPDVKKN
Procedure, shortened: (§6)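 Luciferase reporter in HepG2C8 cells, which are HepG2 stably transfected with an Nrf2 luciferase reporter and grown in MEM. Screened at 10 μM, with dose-response over 2.5−40 μM. Activity expressed as fold of control. tBHQ positive control.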

[16] = test system: Influenza A virus; experiment: Antiviral activity against Influenza A virus A/WSN/33(H1N1) infected in MDCK cells at 100 uM preincubated with virus for 15 mins followed by cells addition measured at 36 hrs post infection; type: functional, A/WSN/1933(H1N1)
Procedure, shortened: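 MDCK canine kidney cells grown in DMEM and infected with influenza A/WSN/33 (H1N1). Compounds screened at 100 μM. Oseltamivir phosphate served as the positive control.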

[17] = molecular target: T3, Nuclear factor erythroid 2-related factor 2 (Homo sapiens); experiment: Activation of NRF2 in human HepG2 cells by Western blot analysis; type: cell-based
Procedure, shortened: (§7)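 HepG2 cells treated with or without compound. HO-1 and NQO1 transcripts measured by RT-PCR after total RNA extraction and reverse transcription, amplified against β-actin with human primers. For protein, 20 μg lysate (RIPA) separated on 10% SDS-PAGE, blotted to PVDF, probed with antibodies to Nrf2, HO-1, NQO-1 and β-actin, and detected by ECL.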

[18] = test system: Mus musculus; experiment: (§8) Hepatoprotective activity in C57BL/6J mouse assessed as attenuation of CCL4-mediated GSH level depletion measured as GSH level […] of protein at 5 mg/kg, ip administered qd for 3 days followed by CCL4 addition at 3 hrs post last dose measured after 24 hrs by GSH/GSSG assay (reference value: 0.86 +/- 0.38 nmol); type: functional; procedure, shortened: as §5
[19] = test system: Mus musculus; experiment: Hepatoprotective activity in ip dosed C57BL/6J mouse assessed as reduction in CCL4-induced serum ALT level administered qd for 3 days followed by CCL4 addition at 3 hrs post last dose measured after 24 hrs; type: functional, organism-based; procedure, shortened: as §5
[20] = test system: Mus musculus; experiment: In vivo NRF2 activation in ip dosed C57BL/6J mouse assessed as increase in liver transcription of NQO-1 administered as qd for 3 days measured 3 hrs post last dose by qRT-PCR analysis; type: functional, organism-based; procedure, shortened: as §4
[21] = molecular target: T3, Nuclear factor erythroid 2-related factor 2 (Homo sapiens); experiment: Activation of NRF2 in human HepG2 cells assessed as upregulation of HO-1 level by Western blot analysis; type: cell-based; procedure, shortened: as §7
[22] = molecular target: T3, Nuclear factor erythroid 2-related factor 2 (Homo sapiens); experiment: Activation of NRF2 in human HepG2 cells assessed as induction of HO-1 transcription by RT-PCR analysis; type: cell-based; procedure, shortened: as §7
[23] = molecular target: T3, Nuclear factor erythroid 2-related factor 2 (Homo sapiens); experiment: Activation of NRF2 transcription in human HepG2C8 cells at 10 uM after 6 hrs by luciferase reporter gene assay relative to control; type: cell-based; procedure, shortened: as §6
[24] = molecular target: T3, Nuclear factor erythroid 2-related factor 2 (Homo sapiens); experiment: Activation of NRF2 transcription in human HepG2C8 cells at 40 uM after 6 hrs by luciferase reporter gene assay relative to control; type: cell-based; procedure, shortened: as §6
[25] = test system: Mus musculus; experiment: In vivo increase in NRF2 levels in C57BL/6J mouse liver at 5 to 10 mg/kg, ip qd administered for 3 days measured 3 hrs post last dose by Western blot analysis; type: functional, organism-based; procedure, shortened: as §4
[26] = test system: Mus musculus; experiment: In vivo increase in HO-1 levels in C57BL/6J mouse liver at 5 to 10 mg/kg, ip qd administered for 3 days measured 3 hrs post last dose by Western blot analysis; type: functional, organism-based; procedure, shortened: as §4
[27] = molecular target: T3, Nuclear factor erythroid 2-related factor 2 (Homo sapiens); experiment: Activation of NRF2 in human HepG2 cells assessed as induction of NQO-1 transcription by RT-PCR analysis; type: cell-based; procedure, shortened: as §7
[28] = test system: Mus musculus; experiment: as §8, with “at 10” for “at 5”; type: functional; procedure, shortened: as §5
[29] = molecular target: T3, Nuclear factor erythroid 2-related factor 2 (Homo sapiens); experiment: Activation of NRF2 transcription in human HepG2C8 cells at 20 uM after 6 hrs by luciferase reporter gene assay relative to control; type: cell-based; procedure, shortened: as §6

COc1cc2c(c(OC)c1CC=C(C)C)C[C@H](c1ccc(O)cc1O)CO2 [GLYASPERIN D]
Activity [1]: 99%
Activity [2]: 98%
Activity [3]: 78%
IC50 [4]: 6.7 µM
IC50 [5]: 7.2 µM
inhibition [6]: > 95%
IC50 [7]: 3.8 µM
IC50 [8]: 12.9 µM
IC50 [9]: 0.154 µM
Activity [10]: 25%

COc1cc(O)ccc1/C=C/C(=O)c1ccc(O)cc1 [ECHINATIN]
Activity [11]: Dose-dependent effect
Activity [12]: Toxic
Activity [13]: Active
Activity [14]: Dose-dependent effect
Activity [15]: Dose-dependent effect
Activity [16]: >30%
Activity [17]: Dose-dependent effect
Activity [18]: 2.42 nmol
Activity [19]: Dose-dependent effect
Activity [20]: Dose-dependent effect
inhibition [6]: Active
Activity [21]: Dose-dependent effect
Activity [22]: Dose-dependent effect
fold change (FC) [23]: 5.46
fold change (FC) [24]: 4.3
Activity [25]: Active
Activity [26]: Active
Activity [27]: Dose-dependent effect
Activity [28]: 2.58 nmol
fold change (FC) [29]: 6.8
